# According to ChEMBL document CHEMBL1149711, “Novel indanyl-substituted imidazo[1,2-a]pyridines as potent reversible inhibitors of the gastric H+/K+-ATPase” (Bioorg Med Chem Lett, 2007):
# What was measured:
# [1] = Inhibition of H+/K+ ATPase in hog gastric mucosa by competitive binding assay; type: tissue-based, Sus scrofa
# In short: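 Competitive binding assay using H+/K+-ATPase prepared from hog gastric mucosa; activity reported as −log IC50.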
# [2] = Lipophilicity, log D at pH 7.4; type: physicochemical; details: buffer
# [3] = Dissociation constant, pKa of the compound; type: physicochemical
# In short: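 Potentiometric co-solvent titration in 0.15 mol/L KCl over pH 2.0–11.0 at 25 °C. Methanol co-solvent at varying proportions; 0.5 mol/L KOH and HCl as titrants. Aqueous pKa obtained by linear extrapolation to 0% co-solvent (Yasuda–Shedlovsky plot).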
# [4] = Lipophilicity, log P of the compound; type: physicochemical; details: octanol/water
Structure (SMILES),Log IC50 [1],logD [2],pKa [3],logP [4]
Cc1cccc2c1[C@H](Oc1cc(C(=O)N(C)C)cn3c(C)c(C)nc13)[C@@H](O)C2,-6.9,2.56,6.22,2.59
Cc1nc2c(O[C@H]3c4ccccc4C[C@@H]3O)cc(C(=O)N(C)C)cn2c1C,-5.7,2.16,6.21,2.2
CCc1cccc(C)c1CNc1cc(C(N)=O)cn2c(C)c(C)nc12,-6.2,4.93,6.1,4.95
COc1cccc2c1[C@H](Oc1cc(C(=O)N(C)C)cn3c(C)c(C)nc13)[C@@H](O)C2,-5.7,2.27,6.27,2.3

# The next lines start with the values.
Log IC50 [1],logD [2],pKa [3],logP [4],Structure (SMILES)
-4.8,3.09,5.97,3.11,Cc1nc2c(N[C@H]3c4ccccc4C[C@@H]3O)cc(C(N)=O)cn2c1C
-4.7,3.41,6.01,3.43,COCCNC(=O)c1cc(N[C@H]2c3ccccc3C[C@@H]2O)c2nc(C)c(C)n2c1
-6.3,2.82,6.24,2.85,Cc1nc2c(N[C@H]3c4ccccc4C[C@@H]3O)cc(C(=O)N(C)C)cn2c1C
-5.4,3.39,5.97,3.4,CNC(=O)c1cc(N[C@H]2c3ccccc3C[C@@H]2O)c2nc(C)c(C)n2c1
